Test system: MS2 coat protein
Assay: apparent Kd, MS2 coat protein; higher = weaker binding; RNA-MaP array; FMN 200 µM where present
Summary of the method: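 SNAP-549-labelled MS2 coat protein, doubled from 0.7 or 1.5 nM to 3 µM, was titrated over designs transcribed by stalled E. coli RNA polymerase on Illumina sequencing-chip clusters. Titrations were run without and then with constant ligand in 100 mM Tris-HCl pH 7.5, 80 mM KCl, 4 mM MgCl2, BSA, DTT, yeast tRNA and Tween-20. The apparent Kd is the median of filtered per-cluster fits to green signal normalised to red-channel RNA signal and control-cluster median Fmax.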

[1] = designed as: OFF switch for flavin mononucleotide, no ligand
[2] = ligand present: flavin mononucleotide, designed as: OFF switch for flavin mononucleotide
[3] = designed as: ON switch for flavin mononucleotide, no ligand
[4] = ligand present: flavin mononucleotide, designed as: ON switch for flavin mononucleotide

## AAAACGGUAGGAUAUACAUGAGGAUCACCCAUGUUAAAUUUAAAAAUAAAAUUAAAAUGUAGAAGGACCAAAAA
[1]
  apparent Kd: 32 nM
[2]
  apparent Kd: 32.3 nM

## AAUAAGCUAGGAUAUACAUGAGGAUCACCCAUGUGAGGGCACGGCCGGCGCGGGCCCGGUAGAAGGAGUCAUAA
[1]
  apparent Kd: 28.6 nM
[2]
  apparent Kd: 23.6 nM

## UUGGACGUCGUAGGAUAUGUAGGAUUUUCCUACAUGAGGAUCACCCAUGUUGACAUGGAAGAAGGACAGAAGGACGAUGUCCAU
[3]
  apparent Kd: 648 nM
[4]
  apparent Kd: 16.3 nM

## CGGGUCUGAGGAUAUCCAUCUUCAUACAUGAGGAUCACCCAUGUUUACCCUUGGGUUCCCGGAGAAGGCAGUUUUC
[1]
  apparent Kd: 60.9 nM
[2]
  apparent Kd: 56.4 nM

## GUCAGCUCGUGAGGAUAUACAACACUGCUUCGGCAGUGGAUUAAGAUCACAUGAGGAUCACCCAUGUAGAAGGCACGAGCUGAU
[1]
  apparent Kd: 16.2 nM
[2]
  apparent Kd: 423 nM

## UGUGCGUUGAUCUUCGAUCGGAGUACAUGAGGAUCACCCAUGUAGGAUAUUCAAAGACGCAGAUAGAAGAAGGACAUAGGUUUC
[1]
  apparent Kd: 10.1 nM
[2]
  apparent Kd: 11.1 nM

## GUUUCGGGAGGAUAUGCGUGGAUUAUUUUCGUAUGUUGUUUACAUGAGGAUCACCCAUGUAGAAGGUCUGGAGC
[1]
  apparent Kd: 42.8 nM
[2]
  apparent Kd: 228 nM

## CAGUACGGAGGAUAUACAUGAGGAUCACCCAUGUGAGAAAUACUAGUGAGGUCGAUUAGUAGAAGGCUGUACUG
[1]
  apparent Kd: 40.5 nM
[2]
  apparent Kd: 579 nM

## UUUAGUUCAGGAUAUGUAGAUUUUAACAUGAGGAUCACCCAUGUAGAUCCUGAAUUAACUACAGAAGGGAACAUUA
[1]
  apparent Kd: 21.3 nM
[2]
  apparent Kd: 75.4 nM

## GAUUAACAUGAGGAUCACCCAUGUGAGGAUAUUGACUUGCUCACUUUCCCAUUCGAGUCGAGAAGGCGCAUCUU
[1]
  apparent Kd: 28.7 nM
[2]
  apparent Kd: 29 nM

## AAUAUGUUAGGAUAUGCUGCUCGUCACAAAAGUGAUGAGUAGCAGAAGGGACAUGAGGAUCACCCAUGUAAAGA
[1]
  apparent Kd: 36.6 nM
[2]
  apparent Kd: 29.6 nM

## AGAUACUACGAGAAGGACAUGAGGAUCACCCAUGUAACCAGUAUCUGGAAUGUAGGAUAUCGUAGUAUCAGGAUCGUGAGAUCA
[1]
  apparent Kd: 9.91 nM
[2]
  apparent Kd: 32.9 nM

## UUGAGGUGUCAAGGAUAUGCUACCGUUUCGGUAGCAGAAGGUGAUCACAUGAGGAUCACCCAUGUAUGCAUGCGUGAGCGUGCU
[3]
  apparent Kd: 45.6 nM
[4]
  apparent Kd: 285 nM

## GGUACCAUCACAGGAUAUGCAAUCCUUUGGGUUGCAGAAGGGUGUAACAUGAGGAUCACCCAUGUGGUGCCAGGGCGUGAGCCC
[3]
  apparent Kd: 423 nM
[4]
  apparent Kd: 44.5 nM

## UGUAUUAACGGAGGAUAUCGAUAUCAAACAUGAGGAUCACCCAUGUUGAGGAUCACCCAUGUCCAUGAGAAGGCUGGCGUACUU
[3]
  apparent Kd: 20.8 nM
[4]
  apparent Kd: 20.6 nM

## ACAUGAGGAUCACCCAUGUAGAAUGAAGAAGGUACGUUAUUGAUAUGCAGGAAGUGUCGGUGUUGUAAGGAUAUUCUAAUAAUU
[3]
  apparent Kd: 15.5 nM
[4]
  apparent Kd: 8.16 nM

## AUAUGCCAUGUAAGGAUAUACUGGAGCAUAAGCUCGUAGAAGGUACAUGAGGAUCACCCAUGUGGACCCGACAC
[1]
  apparent Kd: 29.9 nM
[2]
  apparent Kd: 34.9 nM

## AUUUUAUAAUAGAAGGAGGACUUCAUGAGGAUCACCCAUGUGUUGGUACUUAGGAUAUGUAAUAACAUGAGGAUCACCCAUGUC
[3]
  apparent Kd: 55.9 nM
[4]
  apparent Kd: 49.8 nM

## CAUUAAUUCAUUAUAGUUAUUAUACAGGAUAUGUUACAUGAGGAUCACCCAUGUAUUCAUGGUAAACAGAAGGGUAAUUCAAGU
[1]
  apparent Kd: 24.9 nM
[2]
  apparent Kd: 22.6 nM

## ACCAAGCUAGGAUAUGCUUGGGCUCAAAUAAAUAAACACAAACAUGAGGAUCACCCAUGUAGAAGGAGCUUGCU
[1]
  apparent Kd: 12.4 nM
[2]
  apparent Kd: 15.5 nM

## AAAACGUGAGGAUAUGCACCAACCAAGGUUUUUCGGGUACGACAUGAGGAUCACCCAUGUAGAAGGCACGCAAA
[1]
  apparent Kd: 26.4 nM
[2]
  apparent Kd: 32 nM

## UGUGCGUUGAUCUUCGAUCGUUGUACAUGAGGAUCACCCAUGUAGGAUAUUCUAAGACGCAGAUAGGAGAAGGACAUUGGUUUU
[1]
  apparent Kd: 10.1 nM
[2]
  apparent Kd: 17.6 nM

## UGGAAACAUGAGGAUCACCCAUGUAAAAGGUGGUUAGGAUAUGCAAAACGGAAAACGAAAGCAGAAGGGACAAAAA
[3]
  apparent Kd: 412 nM
[4]
  apparent Kd: 302 nM

## CCUCAGUCAGGAUAUAUCGCACCCAUGAAGUACAUAGGUUCAUAGAAGGGACAUGAGGAUCACCCAUGUCUAGA
[1]
  apparent Kd: 22 nM
[2]
  apparent Kd: 57 nM

## AAUUCGUCAGGAUAUGCAUGUAAUUGUUACAUUUCUCCGUUGCAGAAGGGACAUGAGGAUCACCCAUGUAAGUC
[1]
  apparent Kd: 29.7 nM
[2]
  apparent Kd: 28.7 nM

## AUCAGCUAGUCAGGAUAUACGUCACUGCGUCAGCAGUGUGGUAAGAUCACAUGAGGAUCACCCAUGUAGAAGGGACGAGCUGAU
[1]
  apparent Kd: 14.2 nM
[2]
  apparent Kd: 295 nM

## GGCAGACAUGAGGAUCACCCAUGUCAGGAUAUGUGGCGAUCGUCGAUAGACGAUAGCCACAGAAGGGACAUGCC
[1]
  apparent Kd: 23.9 nM
[2]
  apparent Kd: 39.5 nM

## AAUUGACAUGAGGAUCACCCAUGUCCACCAAACGGAGGAUAUUGGGCGGCAAAACGUUGUUAAGAAGGCCGAAAUU
[3]
  apparent Kd: 34.1 nM
[4]
  apparent Kd: 88.3 nM

## GGAAAACAUGAGGAUCACCCAUGUGAAAACGUGGGAGGAUAUGGAUGGAAACCAUACUGUCCAGAAGGCCCAUGUC
[3]
  apparent Kd: 67.6 nM
[4]
  apparent Kd: 18.9 nM

## AGCGGCGCGGACCACCGCAAAACCAGAAGGACAUGAGGAUCACCCAUGUAACAAAACAGGGCGGUGUAGGAUAUGGCAGACCCA
[1]
  apparent Kd: 10.8 nM
[2]
  apparent Kd: 9.16 nM

## AUUUUGUCAGGAUAUGACUAGAUGCACGAAAGUGCAUCUACUUAGAAGGGACAUGAGGAUCACCCAUGUAUUCC
[1]
  apparent Kd: 17.3 nM
[2]
  apparent Kd: 17.8 nM

## UUCAUGUGAGGAUAUGUGUACUGCUUUCUGUUUAGAUGUACACAGAAGGCACAUGAGGAUCACCCAUGUAGUAC
[1]
  apparent Kd: 45.5 nM
[2]
  apparent Kd: 31.8 nM

## AAUAUAGAGCUGGUCUCAUAAUAAACAUGAGGAUCACCCAUGUAGGAUAUCAGCACGAUAAGUGCUGAGAAGGACAUCCAGCUC
[1]
  apparent Kd: 21.4 nM
[2]
  apparent Kd: 47 nM

## AUCCUACAUGAGGAUCACCCAUGUGACGCCUCGAUAGGAUAUGCGUGUGCCUUGGCGCAUGCAGAAGGAUUGUUGC
[3]
  apparent Kd: 149 nM
[4]
  apparent Kd: 195 nM

## CUGUGAUGGAUCCAGAAUUACAACAUGAGGAUCACCCAUGUGCAGGAUAUCGGGUUGAUAGGCGCCGAGAAGGGUAUAGUCACG
[1]
  apparent Kd: 132 nM
[2]
  apparent Kd: 132 nM

## UCGGCCGCCGUGAGGAUAUGCCCGCGCGCCCGCGGGCAGAAGGCACAUGAGGAUCACCCAUGUCCCGCGGCAUU
[1]
  apparent Kd: 16.2 nM
[2]
  apparent Kd: 35.1 nM

## GGUGCCAUGUAGAAGGCAGAUCUGAUUCACAUCUGAGGAUAUACAUGAGGAUCACCCAUGUAAAGGCACCGCACGAGAGUGCAA
[1]
  apparent Kd: 16.3 nM
[2]
  apparent Kd: 15 nM

## GGAUAGUGUCGUUAUCCGUAGCGAACAUGAGGAUCACCCAUGUAGGAUAUGUUACUAAACUAGUAACAGAAGGGCGUGAGUCUU
[1]
  apparent Kd: 94.2 nM
[2]
  apparent Kd: 108 nM

## GUGUAGCAAGGAUAUACAUGAGGAUCACCCAUGUGAAUAAGAUAGAAUAAGAUAAAGUGUAGAAGGUGCAGUGU
[1]
  apparent Kd: 39 nM
[2]
  apparent Kd: 34.4 nM

## GGGUACAUCGCAGGAUAUCAUGUAAAUACAUGAGGAUCACCCAUGUCGAUGGAGACAUCGGAGAUUGAGAAGGCCGAUGUACCG
[3]
  apparent Kd: 622 nM
[4]
  apparent Kd: 322 nM

## GCUAUCGAUGUAGGAUAUGCUAGAGAAACUCUGGCAGAAGGACAUGAGGAUCACCCAUGUCAAUGGAUGGAGAGAAGAGAUGGC
[1]
  apparent Kd: 24.1 nM
[2]
  apparent Kd: 58 nM

## GUUAUGUGAGGAUAUAUGUAGGAAACUACAUUAAGGGUAUCACAUGAGGAUCACCCAUGUAGAAGGCGCGUAGC
[1]
  apparent Kd: 298 nM
[2]
  apparent Kd: 349 nM

## GUGUACAGAGGAUAUACUCAUGGAGUUACGAAAGUAACUUCACAUGAGGAUCACCCAUGUAGAAGGCUGUACAC
[1]
  apparent Kd: 473 nM
[2]
  apparent Kd: 293 nM

## AGCCUAGCAGGAUAUGCCCGGGAUAACAUGAGGAUCACCCAUGUGACUGAUUGAUAUCCUGCAGAAGGGCUAGGGA
[1]
  apparent Kd: 24.4 nM
[2]
  apparent Kd: 122 nM

## UAUUUAAUCAUAGGAUAUAGUGUGAAAUUUGGACUAGAAGGAUGUAACAUGAGGAUCACCCAUGUGGUAAGUGGGACACAGUGA
[3]
  apparent Kd: 106 nM
[4]
  apparent Kd: 177 nM

## CUGUAGAGUUAGGAUAUCGGCGCGUGAGAAGUUUGAGAAGGGACCACAUGAGGAUCACCCAUGUGUCUUCACCU
[1]
  apparent Kd: 14.7 nM
[2]
  apparent Kd: 15.7 nM

## GCGGAACAUGAGGAUCACCCAUGUAUCCCAAAUAUGGACUCACAGGAUAUCCCGAGUUGCCAGUGGGAGAAGGGUGACUCCAGA
[3]
  apparent Kd: 14.2 nM
[4]
  apparent Kd: 6.55 nM

## AUUUGAAAGUCAGGAUAUGGUAGAUUAUUCUUAUCAGAAGGGAUUAUUAUACUCAAGUACAUGAGGAUCACCCAUGUUAAAUCA
[3]
  apparent Kd: 22.6 nM
[4]
  apparent Kd: 13 nM

Source: the EternaBench riboswitch data
